We go through 16 compounds from PubChem BioAssay AID743061 (The Scripps Research Institute Molecular Screening Center, 2013).

Broadly, the inhibition is the drop in the measured response relative to a control, in per cent.

The target of the assay is Methionine--tRNA ligase, mitochondrial (Homo sapiens) (UniProt Q96GW9). Description: human mtMetRS tRNA charging inhibition – biochemical, radioactivity, round 1, selectivity assay for T. brucei MetRS inhibitor project, late-stage follow-up (AID 743061).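 Note: 0% = DMSO with full reaction and 100% = DMSO wells lacking tRNA.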 Conditions: recombinant human mtMetRS, [3H]Met tRNA charging, at 10 µM, stronger effect = higher value. The method, boiled down: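 System: human mitochondrial MetRS enzyme / Buffer or medium: pH 8.0 reaction buffer containing 2.5 mM ATP / Probe or stimulus: 240 nM [3H]methionine with bulk E. coli tRNA acceptor / Doses: 10 and 1 µM / Times: 15 min compound–enzyme preincubation, then 1 h reaction at room temperature / Detection: scintillation counts of TCA-precipitated charged tRNA on filters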
With `O=C(C[C@H]1C(=O)N(Cc2ccccc2)C[C@@H]1c1ccc(Br)cc1)Nc1ccc(Br)cc1`, the inhibition was -8.54%. As to `CC(=O)c1c[nH]c(C(=O)NCc2cccc(C(F)(F)F)c2)c1`, the inhibition stood at 43.8%. With `O=C(CC=NOCc1ccc([N+](=O)[O-])cc1)Nc1ccc(Cl)cc1`, the inhibition turned out to be 1.47%.

Consider `Cc1cccc(C(=O)NCCc2nc3ccccc3n2CCOc2ccccc2)c1`, for which the inhibition was 4.57%.

Regarding `O=C(N/C(=C\c1cccnc1)c1nc2ccccc2[nH]1)c1cccc(Br)c1`, the inhibition worked out at 4.89%. `O=C(Cn1cc(C(=O)c2ccccc2)c2ccccc21)Nc1cccc(C(F)(F)F)c1`: the inhibition worked out at 9.64%.

Take `O=C(CN1CCSC1=NCc1ccccc1)c1ccc(Cl)c(Cl)c1`: the inhibition was -25.5%. `Cc1ccc(NC(=O)CN(C)C(=O)CCSc2ccc(F)cc2)cc1`: the inhibition was -21.5%. `CCC(=O)c1cn(CC(=O)Nc2cccc(C(F)(F)F)c2)c2ccccc12`: the inhibition is -3.88%. In the case of `CCN(CC)C(=O)C(=O)c1cn(CC(=O)Nc2cccc(OC)c2)c2ccccc12`, the inhibition turned out to be 17.3%. Take `Cc1cccc(NC(=O)C2CC(=O)n3c(nc4ccccc43)N2)c1` (stereo unspecified): the inhibition is 6.78%. As to `Cc1[nH]c2ccc(Br)cc2c(=O)c1CN1CCCCCC1`, the inhibition is -11%. For the compound `O=C(NCc1nc2ccccc2[nH]1)C1=C[C@@H](c2ccc(Br)cc2)C[C@@H](OCCCCO)O1`, the inhibition amounted to 29%. In the case of `COc1ccc(CCN(C(=O)c2cccc(F)c2)C2CC(=O)N(c3ccc(Br)cc3)C2=O)cc1` (stereo unspecified) it was 4.36%.

Turning to `CC1Cc2ccccc2N1C(=O)Cn1cc(C(=O)C(=O)N2CCOCC2)c2ccccc21` (stereo unspecified), the inhibition is 7.77%. As to `CC(C)OCCCN1CC(=O)N2C(c3cccc([N+](=O)[O-])c3)c3[nH]c4ccccc4c3C[C@H]2C1=O` (stereo partly specified), the inhibition is -3.65%.
